PMC2842456 (ACS chemical biology, 2010)

Tested on: wild-type clamp sensor
Assay type: binding
Settings: ligand titration with wild-type clamp sensor (Figure 2F)
In short: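 CyPet–clamp–YPet fusion, expressed in E. coli BL21(DE3) and Ni-affinity purified, used at 140 nM unless noted. Titrated with SUMO fusions (target-peptide fusion, bare SUMO, unrelated-peptide fusion). Samples were degassed, then incubated 30 min at 25 °C in the dark. Excitation 415 nm; FRET ratio taken as 527/475 nm emission, plotted against ligand concentration.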

Row | Molecule | Effect on the FRET ratio of the wild-type sensor (in words)
1 | GGDVHVNATYVNVKSVA [SUMO fused with an unrelated peptide] | no significant effect on the FRET ratio
2 | SUMO without an attached peptide: yeast SUMO with no attached peptide (protein, UniProt Q12306 2-98, looked up) Ubiquitin-like protein SMT3: SDSEVNQEAKPEVKPEVKPETHINLKVSDGSSEIFFKIKKTTPLRRLMEAFAKRQGKEMDSLRFLYDGIRIQADQTPEDLDMEDNDIIEAHREQIGG | no significant effect on the FRET ratio
